This passage reports Ke and Ratio Ke results from ChEMBL document CHEMBL1138153, “N-substituted 4beta-methyl-5-(3-hydroxyphenyl)-7alpha-amidomorphans are potent, selective kappa opioid receptor antagonists” (J Med Chem, 2006).

In assay [1] the target is Kappa-type opioid receptor (Homo sapiens) (UniProt P41145). Put plainly: Inhibition of U69,593 stimulated [35S]GTP-gamma-S binding to cloned human kappa opioid receptor expressed in CHO cells. It counts as functional, cell-based. The method in brief:
(§1)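 Antagonism measured as a rightward shift of the agonist concentration–response curve for [35S]GTPγS binding in CHO cells expressing the cloned human receptor. Curves were run with and without one fixed concentration of test compound. Ke = [L]/(DR − 1), where [L] is the test compound concentration and DR is the ratio of agonist EC50 with versus without test compound.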
In general terms: GTPγS is a poorly hydrolysed GTP analogue; its binding reports G protein activation.

The target in assay [2] is Delta-type opioid receptor (Homo sapiens) (UniProt P41143). Put plainly: Inhibition of DPDPE stimulated [35S]GTP-gamma-S binding to cloned human delta opioid receptor expressed in CHO cells. Type of assay: functional, cell-based. The method in brief: as §1
Delta-type opioid receptor (Homo sapiens), sequence (P41143 whole entry): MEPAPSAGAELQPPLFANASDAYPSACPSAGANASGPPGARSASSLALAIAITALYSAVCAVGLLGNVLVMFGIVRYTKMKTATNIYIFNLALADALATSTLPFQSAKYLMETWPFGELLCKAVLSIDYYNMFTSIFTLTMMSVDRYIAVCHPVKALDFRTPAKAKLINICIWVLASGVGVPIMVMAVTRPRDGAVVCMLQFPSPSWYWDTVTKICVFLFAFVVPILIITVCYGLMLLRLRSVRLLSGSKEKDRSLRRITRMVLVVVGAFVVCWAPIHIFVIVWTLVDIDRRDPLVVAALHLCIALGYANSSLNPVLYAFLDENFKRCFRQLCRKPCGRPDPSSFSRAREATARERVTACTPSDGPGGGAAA
The target in assay [3] is Opioid receptors; delta & kappa (Homo sapiens) (UniProt P41145+P41143). Put plainly: Selectivity for human kappa opioid receptor over human delta opioid receptor. Type of assay: protein assay.
Opioid receptors; delta & kappa (Homo sapiens), sequence (P41143 whole entry, looked up): as the sequence (P41143 whole entry) above
Opioid receptors; delta & kappa (Homo sapiens), sequence (P41145 whole entry, looked up): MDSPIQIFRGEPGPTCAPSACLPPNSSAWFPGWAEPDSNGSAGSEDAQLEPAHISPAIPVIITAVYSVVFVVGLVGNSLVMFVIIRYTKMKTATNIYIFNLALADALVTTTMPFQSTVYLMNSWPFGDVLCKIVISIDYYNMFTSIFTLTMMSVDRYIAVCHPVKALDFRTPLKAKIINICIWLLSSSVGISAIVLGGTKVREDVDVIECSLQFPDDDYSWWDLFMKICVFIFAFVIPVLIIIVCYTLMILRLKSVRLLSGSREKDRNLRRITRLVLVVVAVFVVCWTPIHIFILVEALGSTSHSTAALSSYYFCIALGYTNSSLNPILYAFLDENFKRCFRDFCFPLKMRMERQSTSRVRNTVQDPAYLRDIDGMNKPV
Assay [4] deals with Mu-type opioid receptor (Homo sapiens) (UniProt P35372). Put plainly: Inhibition of DAMGO stimulated [35S]GTP-gamma-S binding to cloned human mu opioid receptor expressed in CHO cells. It counts as functional, cell-based. The gist of the method:
as §1

Assay [5] addresses Opioid receptors; mu & kappa (Homo sapiens) (UniProt P41145+P35372). In words: Selectivity for human kappa opioid receptor over human mu opioid receptor. Type of assay: protein assay.

Some results are limits rather than exact numbers.

Kappa-type opioid receptor (Homo sapiens), sequence (P41145 whole entry): as the sequence (P41145 whole entry, looked up) above
Mu-type opioid receptor (Homo sapiens), sequence (P35372 whole entry): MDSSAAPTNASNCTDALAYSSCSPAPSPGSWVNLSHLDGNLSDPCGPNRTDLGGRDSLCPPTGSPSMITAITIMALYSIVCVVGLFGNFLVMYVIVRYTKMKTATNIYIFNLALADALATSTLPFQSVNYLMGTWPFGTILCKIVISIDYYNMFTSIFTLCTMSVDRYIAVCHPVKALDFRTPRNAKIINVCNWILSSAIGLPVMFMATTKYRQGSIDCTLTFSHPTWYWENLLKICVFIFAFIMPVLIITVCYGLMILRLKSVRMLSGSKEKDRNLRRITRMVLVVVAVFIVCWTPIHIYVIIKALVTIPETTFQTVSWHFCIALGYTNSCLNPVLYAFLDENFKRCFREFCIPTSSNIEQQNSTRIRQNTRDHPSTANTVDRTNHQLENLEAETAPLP
Opioid receptors; mu & kappa (Homo sapiens), sequence (P35372 whole entry, looked up): as the sequence (P35372 whole entry) above
Opioid receptors; mu & kappa (Homo sapiens), sequence (P41145 whole entry, looked up): as the sequence (P41145 whole entry, looked up) above

As for `CC1CCN(CCC(=O)N[C@H]2CC3CC(c4cccc(O)c4)(C2)C(C)CN3CCCc2ccccc2)CC1` (stereo partly specified), the Ke in assay [1] came to 0.47 nM; in assay [2], 313 nM; in assay [4], 176 nM. Also, the Ratio Ke in assay [3] came out at 666; in assay [5], 374.

As to `CCCCCCN1CC(C)C2(c3cccc(O)c3)CC1C[C@H](NC(=O)CCN1CCc3ccccc3C1)C2` (stereo partly specified), the Ke in assay [1] is 0.2 nM; in assay [2] it was 145 nM; in assay [4], 103 nM. Further, the Ratio Ke in assay [3] amounted to 725; in assay [5], 515.

Regarding `Cc1ccccc1CN1CC(C)C2(c3cccc(O)c3)CC1C[C@H](NC(=O)CCN1CCc3ccccc3C1)C2` (stereo partly specified), the Ke is 6.1 nM in assay [1], more than 500 nM in assay [2] and more than 500 nM in assay [4]. For the same compound, the Ratio Ke in assay [3] and in assay [5] was more than 82 in each case.

For the compound `COc1ccc2c(c1)CN(CCC(=O)N[C@H]1CC3CC(c4cccc(O)c4)(C1)C(C)CN3CCCc1ccccc1)CC2` (stereo partly specified), the values for the Ke in assay [1], in assay [2] and in assay [4] were 0.28 nM, 35 nM and 28 nM, respectively. The Ratio Ke in assay [3] was 125; in assay [5], 100.

Regarding `CC1CN(CCCc2ccccc2)C2C[C@H](NC(=O)CCN3CCc4cc(O)ccc4C3)CC1(c1cccc(O)c1)C2` (stereo partly specified), the Ke in assay [1] came to 0.3 nM; in assay [2], 32 nM; in assay [4], 26 nM. Besides, the Ratio Ke in assay [3] came to 107; in assay [5], 87.

In the case of `Cc1ccccc1CCCN1CC(C)C2(c3cccc(O)c3)CC1C[C@H](NC(=O)CCN1CCc3ccccc3C1)C2` (stereo partly specified), the Ke was 0.2 nM in assay [1], 20 nM in assay [2] and 41 nM in assay [4]. The figures for the Ratio Ke in assay [3] and in assay [5] were 100 and 205, respectively.

For the compound `CC1CN(CCCc2ccco2)C2C[C@H](NC(=O)CCN3CCc4ccccc4C3)CC1(c1cccc(O)c1)C2` (stereo partly specified), the results for the Ke in assay [1], in assay [2] and in assay [4] were 0.32 nM, 52 nM and 35 nM, respectively. Moreover, the Ratio Ke came out at 163 in assay [3] and 109 in assay [5].

`CC1CN(CCCc2ccccc2)C2C[C@H](NC(=O)CCN3CCc4ccccc4C3)CC1(c1cccc(O)c1)C2` (stereo partly specified): the results for the Ke in assay [1], in assay [2] and in assay [4] were 0.09 nM, 13 nM and 48 nM, respectively. In addition, the Ratio Ke was 144 in assay [3] and 533 in assay [5].

With `COc1ccc2c(c1)CCN(CCC(=O)N[C@H]1CC3CC(c4cccc(O)c4)(C1)C(C)CN3CCCc1ccccc1)C2` (stereo partly specified), the Ke in assay [1] was found to be 0.12 nM; in assay [2], 42 nM; in assay [4], 261 nM. Also, the Ratio Ke was found to be 350 in assay [3] and 2180 in assay [5].

Turning to `CC1CN(CCCc2ccccc2)C2C[C@H](NC(=O)CCN3CCCCC3)CC1(c1cccc(O)c1)C2` (stereo partly specified), the Ke came out at 0.24 nM in assay [1], 33 nM in assay [2] and 42 nM in assay [4]. In addition, the Ratio Ke in assay [3] was determined as 138; in assay [5] it was 175.

With `CC1CN(CCCc2cccs2)C2C[C@H](NC(=O)CCN3CCc4ccccc4C3)CC1(c1cccc(O)c1)C2` (stereo partly specified), the Ke in assay [1] stood at 1.8 nM; in assay [2], 19 nM; in assay [4] it was 25 nM. Besides, the Ratio Ke in assay [3] was 11; in assay [5], 14.

With `CC1CN(CCCc2ccsc2)C2C[C@H](NC(=O)CCN3CCc4ccccc4C3)CC1(c1cccc(O)c1)C2` (stereo partly specified), the Ke was determined as 1.1 nM in assay [1], 29 nM in assay [2] and 52 nM in assay [4]. Moreover, the Ratio Ke in assay [3] worked out at 26; in assay [5] it was 47.

Consider `CC1CN(CCCc2ccccc2)C2C[C@H](NC(=O)CCN3CCN(C)CC3)CC1(c1cccc(O)c1)C2` (stereo partly specified), for which the Ke in assay [1] is 0.87 nM; in assay [2] it was 186 nM; in assay [4], 82 nM. For the same compound, the Ratio Ke in assay [3] was determined as 214; in assay [5], 94.

As to `CC1CN(CCCc2ccccc2)C2C[C@H](NC(=O)CCN3CCc4ccc(O)cc4C3)CC1(c1cccc(O)c1)C2` (stereo partly specified), the Ke in assay [1] came out at 0.09 nM; in assay [2], 62 nM; in assay [4] it was 52 nM. Also, the Ratio Ke in assay [3] stood at 689; in assay [5], 578.

For the compound `CC1CN(CCCc2ccccc2)C2C[C@H](NC(=O)CCN3CCOCC3)CC1(c1cccc(O)c1)C2` (stereo partly specified), the figures for the Ke in assay [1], in assay [2] and in assay [4] were 2.2 nM, 77 nM and 259 nM, respectively. Also, the values for the Ratio Ke in assay [3] and in assay [5] were 35 and 118, respectively.

On to `Cc1ccccc1CCN1CC(C)C2(c3cccc(O)c3)CC1C[C@H](NC(=O)CCN1CCc3ccccc3C1)C2` (stereo partly specified), for which the Ke was 0.04 nM in assay [1], 25 nM in assay [2] and 28 nM in assay [4]. Also, the Ratio Ke amounted to 625 in assay [3] and 700 in assay [5].

Turning to `COc1cc2c(cc1OC)CN(CCC(=O)N[C@H]1CC3CC(c4cccc(O)c4)(C1)C(C)CN3CCCc1ccccc1)CC2` (single isomer, unassigned; (-)), the Ke was determined as 0.54 nM in assay [1], 40 nM in assay [2] and 218 nM in assay [4]. The Ratio Ke is 74 in assay [3] and 404 in assay [5].

On to `CC1CN(CCCc2ccccc2)C2C[C@H](NC(=O)CCN3CCc4c(O)cccc4C3)CC1(c1cccc(O)c1)C2` (stereo partly specified), for which the figures for the Ke in assay [1], in assay [2] and in assay [4] were 0.07 nM, 25 nM and 4.6 nM, respectively. The values for the Ratio Ke in assay [3] and in assay [5] were 357 and 66, respectively.

In the case of `CC(C)[C@@H](CN1CC[C@@](C)(c2cccc(O)c2)[C@@H](C)C1)NC(=O)[C@H]1Cc2ccc(O)cc2CN1`, the Ke in assay [1] stood at 0.02 nM.
